Experimental data as given in ChEMBL document CHEMBL3351822, “Spongiapyridine and related spongians isolated from an Indonesian Spongia sp” (J Nat Prod, 2014).
The source made the active and inactive calls. The calls are words filed in the database; no cut-off is given here.

Legend:
[1] = biological target: Nuclear factor NF-kappa-B complex (Homo sapiens) (UniProt Q00653+P19838+Q04206); test: Inhibition of TNF-alpha-induced NF-kappaB activity in HEK293 cells after 6 hrs by luciferase reporter gene assay; format: cell-based
Chain of Nuclear factor NF-kappa-B complex (Homo sapiens) (P19838 whole entry, looked up): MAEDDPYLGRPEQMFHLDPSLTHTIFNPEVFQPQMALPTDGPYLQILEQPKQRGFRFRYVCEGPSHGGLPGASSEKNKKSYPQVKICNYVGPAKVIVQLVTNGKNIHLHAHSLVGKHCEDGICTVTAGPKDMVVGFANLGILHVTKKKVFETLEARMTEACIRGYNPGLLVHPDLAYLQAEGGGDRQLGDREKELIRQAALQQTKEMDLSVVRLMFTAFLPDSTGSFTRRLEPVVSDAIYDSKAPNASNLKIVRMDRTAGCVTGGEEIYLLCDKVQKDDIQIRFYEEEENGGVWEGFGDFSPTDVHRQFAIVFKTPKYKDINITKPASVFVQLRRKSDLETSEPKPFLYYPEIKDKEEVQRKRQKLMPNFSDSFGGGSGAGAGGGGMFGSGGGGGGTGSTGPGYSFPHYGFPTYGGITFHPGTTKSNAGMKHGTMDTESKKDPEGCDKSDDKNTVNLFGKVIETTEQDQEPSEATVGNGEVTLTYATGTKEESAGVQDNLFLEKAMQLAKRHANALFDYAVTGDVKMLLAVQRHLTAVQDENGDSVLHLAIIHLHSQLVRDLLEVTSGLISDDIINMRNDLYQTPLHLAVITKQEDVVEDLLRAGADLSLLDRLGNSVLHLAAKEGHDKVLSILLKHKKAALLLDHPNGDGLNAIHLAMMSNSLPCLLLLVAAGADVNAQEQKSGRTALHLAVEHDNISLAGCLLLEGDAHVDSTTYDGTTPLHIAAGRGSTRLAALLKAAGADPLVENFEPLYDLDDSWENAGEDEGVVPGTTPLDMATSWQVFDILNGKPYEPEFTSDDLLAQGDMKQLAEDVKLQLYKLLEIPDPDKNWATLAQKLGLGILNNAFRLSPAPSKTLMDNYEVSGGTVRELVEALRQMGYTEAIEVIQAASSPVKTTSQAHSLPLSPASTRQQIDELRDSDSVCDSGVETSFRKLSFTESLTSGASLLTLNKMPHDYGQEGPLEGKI
Chain of Nuclear factor NF-kappa-B complex (Homo sapiens) (Q00653 whole entry, looked up): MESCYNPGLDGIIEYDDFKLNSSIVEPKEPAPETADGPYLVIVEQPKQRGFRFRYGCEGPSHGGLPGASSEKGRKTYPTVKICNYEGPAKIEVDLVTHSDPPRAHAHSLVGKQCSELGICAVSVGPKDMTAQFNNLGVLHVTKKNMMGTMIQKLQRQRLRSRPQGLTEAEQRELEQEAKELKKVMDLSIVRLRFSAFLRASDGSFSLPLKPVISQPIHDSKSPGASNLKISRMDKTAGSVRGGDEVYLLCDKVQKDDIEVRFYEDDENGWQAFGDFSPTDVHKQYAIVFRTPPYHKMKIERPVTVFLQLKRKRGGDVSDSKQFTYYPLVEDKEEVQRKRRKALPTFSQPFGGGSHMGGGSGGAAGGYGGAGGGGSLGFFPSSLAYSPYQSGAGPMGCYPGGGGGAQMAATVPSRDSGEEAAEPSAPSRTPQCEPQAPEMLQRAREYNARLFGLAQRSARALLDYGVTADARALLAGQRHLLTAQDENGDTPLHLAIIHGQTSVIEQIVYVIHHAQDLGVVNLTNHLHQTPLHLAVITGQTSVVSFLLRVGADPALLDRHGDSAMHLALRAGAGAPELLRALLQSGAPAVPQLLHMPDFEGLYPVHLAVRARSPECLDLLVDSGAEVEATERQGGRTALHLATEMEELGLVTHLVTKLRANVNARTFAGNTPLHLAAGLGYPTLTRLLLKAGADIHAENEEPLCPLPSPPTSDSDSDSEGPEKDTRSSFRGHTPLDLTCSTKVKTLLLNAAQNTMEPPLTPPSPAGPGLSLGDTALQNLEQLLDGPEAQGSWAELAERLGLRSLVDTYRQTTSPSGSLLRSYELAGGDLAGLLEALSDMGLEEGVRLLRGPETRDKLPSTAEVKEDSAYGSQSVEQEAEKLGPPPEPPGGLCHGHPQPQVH
Chain of Nuclear factor NF-kappa-B complex (Homo sapiens) (Q04206 whole entry, looked up): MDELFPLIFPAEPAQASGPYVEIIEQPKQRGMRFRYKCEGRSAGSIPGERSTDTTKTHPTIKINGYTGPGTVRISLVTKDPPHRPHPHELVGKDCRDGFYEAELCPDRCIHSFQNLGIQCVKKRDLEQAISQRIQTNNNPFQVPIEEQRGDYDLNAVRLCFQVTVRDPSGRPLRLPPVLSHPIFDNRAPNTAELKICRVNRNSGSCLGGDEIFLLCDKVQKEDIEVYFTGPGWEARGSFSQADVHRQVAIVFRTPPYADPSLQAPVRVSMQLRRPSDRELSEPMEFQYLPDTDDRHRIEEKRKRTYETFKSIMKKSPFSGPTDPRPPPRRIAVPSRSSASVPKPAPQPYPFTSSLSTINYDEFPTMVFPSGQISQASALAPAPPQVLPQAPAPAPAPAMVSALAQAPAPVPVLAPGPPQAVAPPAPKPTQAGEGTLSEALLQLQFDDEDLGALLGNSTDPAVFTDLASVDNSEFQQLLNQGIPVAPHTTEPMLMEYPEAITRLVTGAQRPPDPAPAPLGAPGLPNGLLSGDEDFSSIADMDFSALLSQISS

[2] = biological target: T1, Nitric oxide synthase, inducible (Mus musculus) (UniProt P29477); test: Inhibition of LPS-induced iNOS activity in mouse RAW264.7 cells after 24 hrs; format: cell-based
T1 sequence (whole entry): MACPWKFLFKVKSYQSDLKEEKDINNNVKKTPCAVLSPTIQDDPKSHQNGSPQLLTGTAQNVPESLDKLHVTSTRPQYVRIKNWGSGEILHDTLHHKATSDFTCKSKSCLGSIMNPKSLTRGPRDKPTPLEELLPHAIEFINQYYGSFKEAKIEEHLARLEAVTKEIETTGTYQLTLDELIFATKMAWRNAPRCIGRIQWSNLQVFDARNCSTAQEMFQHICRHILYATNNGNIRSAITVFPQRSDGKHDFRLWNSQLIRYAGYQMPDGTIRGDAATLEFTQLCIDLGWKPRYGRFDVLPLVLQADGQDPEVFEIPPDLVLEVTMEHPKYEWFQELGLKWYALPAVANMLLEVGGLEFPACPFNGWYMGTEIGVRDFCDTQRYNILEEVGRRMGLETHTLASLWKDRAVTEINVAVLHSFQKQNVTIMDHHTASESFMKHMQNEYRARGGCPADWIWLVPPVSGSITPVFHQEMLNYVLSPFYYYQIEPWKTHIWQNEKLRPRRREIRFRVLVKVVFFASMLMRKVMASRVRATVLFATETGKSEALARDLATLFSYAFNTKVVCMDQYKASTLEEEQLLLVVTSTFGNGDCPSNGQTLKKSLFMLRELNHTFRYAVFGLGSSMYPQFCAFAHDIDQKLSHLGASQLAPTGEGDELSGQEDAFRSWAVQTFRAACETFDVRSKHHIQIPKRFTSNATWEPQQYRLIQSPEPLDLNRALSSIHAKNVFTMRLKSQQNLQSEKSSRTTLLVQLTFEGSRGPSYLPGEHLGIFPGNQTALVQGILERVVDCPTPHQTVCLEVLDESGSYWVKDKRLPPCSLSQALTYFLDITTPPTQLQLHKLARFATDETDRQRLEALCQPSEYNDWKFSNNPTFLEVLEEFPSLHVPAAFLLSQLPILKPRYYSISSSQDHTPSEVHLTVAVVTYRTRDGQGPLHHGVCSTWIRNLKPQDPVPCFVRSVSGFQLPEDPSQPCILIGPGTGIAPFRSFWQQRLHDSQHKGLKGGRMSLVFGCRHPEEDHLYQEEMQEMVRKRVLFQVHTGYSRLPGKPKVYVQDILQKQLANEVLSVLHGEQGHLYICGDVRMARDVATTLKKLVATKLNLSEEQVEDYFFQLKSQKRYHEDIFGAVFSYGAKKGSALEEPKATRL

Aromatase [3] = biological target: T2, Aromatase (Homo sapiens, UniProt P11511); test: Inhibition of aromatase (unknown origin) using dibenzylfluorescein substrate at 50 uM after 24 hrs by fluorescence assay
T2 sequence (P11511 whole entry): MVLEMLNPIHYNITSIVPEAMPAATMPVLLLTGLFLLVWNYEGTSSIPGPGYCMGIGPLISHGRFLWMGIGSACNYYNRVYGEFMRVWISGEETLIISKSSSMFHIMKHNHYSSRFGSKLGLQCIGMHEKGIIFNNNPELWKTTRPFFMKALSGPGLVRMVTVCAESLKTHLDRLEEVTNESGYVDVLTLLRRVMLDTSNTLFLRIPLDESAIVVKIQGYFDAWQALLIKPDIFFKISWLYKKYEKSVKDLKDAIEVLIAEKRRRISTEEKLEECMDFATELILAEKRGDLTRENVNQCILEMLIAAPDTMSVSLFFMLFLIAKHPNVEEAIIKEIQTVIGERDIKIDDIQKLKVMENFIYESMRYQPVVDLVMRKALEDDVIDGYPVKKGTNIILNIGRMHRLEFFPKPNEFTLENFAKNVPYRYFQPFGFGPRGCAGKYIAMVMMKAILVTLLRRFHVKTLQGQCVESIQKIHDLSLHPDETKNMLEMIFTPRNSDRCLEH

[4] = biological target: Beta-secretase 1 (Homo sapiens) (UniProt P56817); test: Inhibition of BACE1 (unknown origin) assessed as proteolytic cleavage of amyloid precursor protein after 16 hrs at < 100 uM by chemiluminescence assay
Chain of Beta-secretase 1 (Homo sapiens) (P56817 whole entry): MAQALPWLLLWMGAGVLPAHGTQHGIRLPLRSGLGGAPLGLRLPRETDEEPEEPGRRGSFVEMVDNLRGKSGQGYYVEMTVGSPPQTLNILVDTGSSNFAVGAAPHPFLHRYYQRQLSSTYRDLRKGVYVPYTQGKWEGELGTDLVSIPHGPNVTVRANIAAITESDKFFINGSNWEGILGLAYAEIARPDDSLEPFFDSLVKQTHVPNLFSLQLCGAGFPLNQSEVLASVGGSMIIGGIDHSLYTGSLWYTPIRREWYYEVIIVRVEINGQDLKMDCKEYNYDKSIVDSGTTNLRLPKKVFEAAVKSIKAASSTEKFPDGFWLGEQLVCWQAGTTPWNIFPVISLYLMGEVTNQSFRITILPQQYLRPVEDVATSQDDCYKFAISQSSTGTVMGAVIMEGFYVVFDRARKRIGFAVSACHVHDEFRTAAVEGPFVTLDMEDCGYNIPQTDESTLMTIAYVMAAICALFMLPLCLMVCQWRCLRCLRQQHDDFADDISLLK

Aromatase [5] = biological target: T2, Aromatase; test: Inhibition of aromatase (unknown origin) using dibenzylfluorescein substrate after 24 hrs by fluorescence assay
[6] = biological target: NAD(P)H dehydrogenase [quinone] 1 (Mus musculus) (UniProt Q64669); test: Induction of quinone reductase 1 in mouse Hepa-1c1c7 cells after 48 hrs by MTT assay; format: cell-based
Chain of NAD(P)H dehydrogenase [quinone] 1 (Mus musculus) (Q64669 whole entry): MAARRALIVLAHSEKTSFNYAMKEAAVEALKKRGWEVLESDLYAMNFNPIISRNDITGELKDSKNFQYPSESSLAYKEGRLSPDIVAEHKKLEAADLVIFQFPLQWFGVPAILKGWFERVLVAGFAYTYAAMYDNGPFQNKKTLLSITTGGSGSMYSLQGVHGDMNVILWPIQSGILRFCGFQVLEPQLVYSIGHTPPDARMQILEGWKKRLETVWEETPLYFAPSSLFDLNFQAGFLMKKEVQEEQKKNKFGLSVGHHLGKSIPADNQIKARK
Outline: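 QR1 induction measured in cultured murine Hepa 1c1c7 hepatoma cells. Potency is expressed as the CD value, the test-compound concentration needed to double QR1 enzymatic activity.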

| ED50 [1] | inhibition [2] | inhibition at 50 µM (Aromatase [3]) | inhibition [4] | IC50 (Aromatase [5]) | CD [6] | Compound |
| --- | --- | --- | --- | --- | --- | --- |
| > 50 µM | inactive | < 50% | inactive | – | – | CC1=C(O)C(=O)C[C@@]2(C)[C@H]1CC[C@@]1(CO)c3cocc3CC[C@@H]12 |
| > 50 µM | inactive | < 50% | inactive | – | – | C[C@]12CC(=O)OC[C@@](C)(C(=O)O)[C@@H]1CC[C@@]1(CO)c3cocc3CC[C@@H]12 |
| > 50 µM | inactive | – | inactive | 34.4 µM | 11.2 µM | CC1=C(O)C(=O)C[C@]2(C)[C@H]3CCc4cocc4[C@]3(CO)CCC12O (some centres not stated) |
| > 50 µM | inactive | < 50% | inactive | – | – | CC1=C(O)C(=O)C[C@@]2(C)[C@H]1CC[C@@]1(CO)c3cnccc3C(=O)C[C@@H]12 |
